Measured values collected from several papers.
Lines come from different studies, so protocols differ.
CA1: Carbonic anhydrase 1 (CA1, Homo sapiens, UniProt P00915)
ADRA2A: Alpha-2A adrenergic receptor (ADRA2A, Homo sapiens, UniProt P08913)
CA2: Carbonic anhydrase 2 (CA2, Homo sapiens, UniProt P00918)

target | test | Ki [nM] | Compound
CA1 | enzyme activity, inhibitor | 8510 | C[C@H]1c2cccc(O)c2C(=O)C2=C(O)[C@]3(O)C(=O)C(C(N)=O)=C(O)[C@@H](N(C)C)[C@@H]3[C@@H](O)[C@@H]21
ADRA2A | ligand displacement, radioligand | 841 | Cc1cc(Oc2ncccc2CN2CCN(c3ccc(Br)cc3)CC2)ccc1-c1c(C)c(=O)[nH]c(=O)n1C
CA1 | enzyme activity, inhibitor | 11600 | Nc1ccc(S(=O)(=O)c2ccc(N)cc2)cc1
CA1 | enzyme activity, inhibitor, stopped-flow | > 100000 | O=C(Oc1ccc(-c2ccccc2)cc1)c1ccc(=O)oc1
CA1 | enzyme activity, inhibitor | 5750 | CC1=C(/C=C/C(C)=C/C=C/C(C)=C\C(=O)O)C(C)(C)CCC1
CA2 | enzyme activity, inhibitor, stopped-flow | 18.3 | CC(C(=O)Nc1nnc(S(N)(=O)=O)s1)C1CCCCC1 (stereo not drawn)
CA2 | enzyme activity, inhibitor, absorbance | 17900 | CC(C)(C(=O)O)c1ccc(C(O)CCCN2CCC(C(O)(c3ccccc3)c3ccccc3)CC2)cc1 (stereo not drawn)
CA2 | enzyme activity, inhibitor, stopped-flow | 40.1 | NS(=O)(=O)c1nnc(NC(=O)C2CCC3(CCCCC3)C2)s1 (stereo not drawn)
CA2 | enzyme activity, inhibitor | 271 | OC1CCN(c2ccc(/C=N/NC(=S)Nc3cccc(Cl)c3Cl)cc2)CC1
ADRA2A | ligand displacement, radioligand | 57 | Cc1cc(Oc2ncccc2CN2CCN(c3ccccc3O)CC2)ccc1-c1c(C)c(=O)[nH]c(=O)n1C
CA1 | enzyme activity, inhibitor, stopped-flow | 42.4 | Cc1cccc(CC(=O)Nc2nnc(S(N)(=O)=O)s2)c1
CA1 | enzyme activity, inhibitor, stopped-flow | > 100000 | COc1ccc(-n2cc(CNC(=O)c3ccc(=O)oc3)nn2)cc1
ADRA2A | ligand displacement, radioligand | 59.4 | Cc1cc(Oc2ncccc2CN2CCN(c3ccccc3C)CC2)ccc1-c1c(C)c(=O)[nH]c(=O)n1C
CA1 | enzyme activity, inhibitor, stopped-flow | > 100000 | Cc1ccc(OC(=O)c2ccc(=O)oc2)cc1
ADRA2A | ligand displacement, radioligand | 576 | Cc1cc(Oc2ncccc2CN2CCN(c3ccc(Cl)cc3)CC2)ccc1-c1c(C)c(=O)[nH]c(=O)n1C
CA2 | enzyme activity, inhibitor, absorbance | 8720 | COc1ccnc(C[S+]([O-])c2nc3ccc(OC(F)F)cc3[nH]2)c1OC (stereo not drawn)
ADRA2A | ligand displacement, radioligand | 418 | Cc1cc(Oc2ncccc2CN2CCN(c3ccc(F)c(F)c3)CC2)ccc1-c1c(C)c(=O)[nH]c(=O)n1C
CA1 | enzyme activity, inhibitor, stopped-flow | 68.2 | NS(=O)(=O)c1nnc(NC(=O)CN2CCC(F)CC2)s1
